Results published in ChEMBL document CHEMBL4351026, “Antifungal activity, mode of action variability, and subcellular distribution of coumarin-based antifungal azoles” (Eur J Med Chem, 2019).
pIC50: −log10 of the molar value. Converted amounts (≈) assume the structure as drawn. The source made the active and inactive calls. The calls are words filed in the database; no cut-off is given here.

Experiments:
[1] = tested on: Nakaseomyces glabratus; assay: Antifungal activity against Candida glabrata ATCC 2001 assessed as reduction in fungal cell growth incubated for 24 hrs by MTT based broth double dilution method; type: functional; conditions: ATCC 2001, 24 h
Outline: (§1)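 Broth double-dilution in Casitone broth. Starter cultures were grown 24 or 48 h at 37 °C, 5% CO₂, diluted 1:100, and added to serial two-fold dilutions at 64 to 0.007 µg/mL. Final inoculum was 5 x 10^4 to 5 x 10^5 CFU/mL; DMSO was 0.0012–1.3%. Plates were incubated at 37 °C, 5% CO₂, then MTT was added for 2 h. MIC followed CLSI M27-A3. Triplicates, two independent experiments.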

[2] = tested on: Candida dubliniensis; assay: Antifungal activity against Candida dubliniensis T-99 assessed as reduction in fungal cell growth incubated for 24 hrs by MTT based broth double dilution method; type: functional; conditions: T-99, 24 h; outline: as §1
[3] = Cytotoxicity against human HEK293T cells assessed as reduction in cell viability at 5 to 50 uM incubated for 24 hrs by XTT assay relative to control; type: cell-based, HEK-293T; conditions: HEK293T cells, read-out: INH
Outline: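 HEK-293T cells were grown in DMEM with 10% FBS, 1% NEAA, 1% pyruvate and pen-strep-nystatin at 37 °C and 5% CO2. 7000 cells/well were seeded on poly-D-lysine-coated wells. After 24 h the medium was renewed and compounds were added at 5–50 µM from 1 mM stocks in 10% DMSO/0.3% Tween/PBS. After 24 h, XTT was added for 2 h at 37 °C, with absorbance read at 475 nm (reference 660 nm).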

[4] = Cytotoxicity against human HepG2 cells assessed as reduction in cell viability at 5 to 50 uM incubated for 24 hrs by XTT assay relative to control; type: cell-based; conditions: read-out: INH
Outline: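 HepG2 cells were maintained in RPMI with 15% FBS, 1% NEAA, 1% pyruvate and pen-strep-nystatin at 37 °C and 5% CO2. 4000 cells/well were plated on poly-D-lysine coating and given fresh medium after 24 h. Compounds were dosed at 5–50 µM from 1 mM stocks in 10% DMSO/0.3% Tween/PBS and incubated 24 h. Viability was read by XTT (2 h, 37 °C) at 475 nm against 660 nm.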

[5] = tested on: Nakaseomyces glabratus; assay: Antifungal activity against Candida glabrata ATCC 66032 assessed as reduction in fungal cell growth incubated for 24 hrs by MTT based broth double dilution method; type: functional; conditions: ATCC 66032, 24 h; outline: as §1
[6] = tested on: HepG2; assay: Cytotoxicity against human HepG2 cells assessed as reduction in cell viability at 5 to 50 uM incubated for 24 hrs by XTT assay; type: cell-based; conditions: hepg2, 24 h
Outline: (§2)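 HEK-293T were grown in DMEM with 10% FBS; HepG2 in RPMI with 15% FBS; both at 37 °C, 5% CO₂. Cells (4000 HepG2 or 7000 HEK-293T per well) were seeded on poly-D-lysine wells. After 24 h the medium was renewed and compounds added at 5–50 µM from 1 mM stocks in 10% DMSO/0.3% Tween/PBS. After 24 h more, XTT was added for 2 h at 37 °C; absorbance was read at 475 nm against 660 nm reference.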

[7] = tested on: Candida albicans; assay: Antifungal activity against Candida albicans SN152 assessed as reduction in fungal cell growth incubated for 24 hrs by MTT based broth double dilution method; type: functional; conditions: SN152, 24 h; outline: as §1
[8] = tested on: Candida parapsilosis; assay: Antifungal activity against Candida parapsilosis ATCC 90018 assessed as reduction in fungal cell growth incubated for 24 hrs by MTT based broth double dilution method; type: functional; conditions: Lodderomyces parapsilosis, ATCC 90018, 24 h; outline: as §1
[9] = tested on: Candida albicans; assay: Antifungal activity against Candida albicans ATCC 90028 assessed as reduction in fungal cell growth incubated for 48 hrs by MTT based broth double dilution method; type: functional; conditions: ATCC 90028, 48 h; outline: as §1
[10] = tested on: Nakaseomyces glabratus; assay: Antifungal activity against Candida glabrata ATCC 66032 assessed as reduction in fungal cell growth incubated for 48 hrs by MTT based broth double dilution method; type: functional; conditions: ATCC 66032, 48 h; outline: as §1
[11] = tested on: Nakaseomyces glabratus; assay: Antifungal activity against Candida glabrata 192 assessed as reduction in fungal cell growth incubated for 24 hrs by MTT based broth double dilution method; type: functional; conditions: Nakaseomyces glabratus, 192, 24 h; outline: as §1
[12] = tested on: Nakaseomyces glabratus; assay: Antifungal activity against Candida glabrata 192 assessed as reduction in fungal cell growth incubated for 48 hrs by MTT based broth double dilution method; type: functional; conditions: Nakaseomyces glabratus, 192, 48 h; outline: as §1
[13] = tested on: Candida parapsilosis; assay: Antifungal activity against Candida parapsilosis ATCC 22019 assessed as reduction in fungal cell growth incubated for 24 hrs by MTT based broth double dilution method; type: functional; conditions: Lodderomyces parapsilosis, ATCC 22019, 24 h; outline: as §1
[14] = tested on: Candida albicans; assay: Antifungal activity against Candida albicans P-87 assessed as reduction in fungal cell growth incubated for 24 hrs by MTT based broth double dilution method; type: functional; conditions: P-87, 24 h; outline: as §1
[15] = tested on: Candida albicans; assay: Antifungal activity against Candida albicans SN152 assessed as reduction in fungal cell growth incubated for 48 hrs by MTT based broth double dilution method; type: functional; conditions: SN152, 48 h; outline: as §1
[16] = tested on: HEK-293T; assay: Cytotoxicity against human HEK293T cells assessed as reduction in cell viability at 5 to 50 uM incubated for 24 hrs by XTT assay; type: cell-based; outline: as §2
[17] = biological target: Cytochrome P450 3A4 (Homo sapiens, UniProt P08684); assay: Inhibition of recombinant human CYP3A4 using Luciferin-PPXE as substrate preincubated for 10 mins followed by NADPH addition measured after 15 mins by luminometric method; type: ADME
Sequence of Cytochrome P450 3A4 (P08684 whole entry): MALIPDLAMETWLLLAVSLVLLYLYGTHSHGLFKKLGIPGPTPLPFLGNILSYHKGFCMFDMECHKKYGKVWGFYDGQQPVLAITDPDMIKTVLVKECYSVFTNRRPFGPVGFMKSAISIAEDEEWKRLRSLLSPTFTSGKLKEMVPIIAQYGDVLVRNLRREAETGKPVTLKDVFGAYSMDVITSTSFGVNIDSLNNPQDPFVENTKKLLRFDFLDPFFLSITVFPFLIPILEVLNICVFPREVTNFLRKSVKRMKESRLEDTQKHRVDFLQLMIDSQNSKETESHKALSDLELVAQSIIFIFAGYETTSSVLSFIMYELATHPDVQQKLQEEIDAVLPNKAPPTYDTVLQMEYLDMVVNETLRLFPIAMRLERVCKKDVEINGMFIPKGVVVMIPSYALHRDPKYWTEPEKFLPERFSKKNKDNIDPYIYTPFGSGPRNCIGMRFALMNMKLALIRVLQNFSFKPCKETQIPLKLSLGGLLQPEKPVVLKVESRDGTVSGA
Outline: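 P450-Glo luminescent assay, Luciferin-PPXE substrate. Compound was mixed with membranes containing recombinant human CYP3A4; controls were vehicle with membranes lacking CYP3A4. After 10 min preincubation at 37 °C, NADPH regeneration reagent was added and the mixture kept 15 min at 37 °C. Luciferin detection reagent stopped the reaction; after 20 min at room temperature, luminescence was read. Duplicates.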

[18] = tested on: Candida albicans; assay: Antifungal activity against Candida albicans ATCC 90028 assessed as reduction in fungal cell growth incubated for 24 hrs by MTT based broth double dilution method; type: functional; conditions: ATCC 90028, 24 h; outline: as §1
[19] = tested on: Meyerozyma guilliermondii; assay: Antifungal activity against Candida guilliermondii T-47 assessed as reduction in fungal cell growth incubated for 24 hrs by MTT based broth double dilution method; type: functional; conditions: T-47, 24 h; outline: as §1
[20] = Drug distribution in Candida glabrata 2001 assessed as subcellular compound distribution at 10 uM incubated for 60 mins by fluorescent imaging analysis; type: ADME; conditions: nakaseomyces glabratus, 1 h
Outline: (§3)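 Yeast were grown overnight at 30 °C in YPD liquid, diluted 1:10, and grown 2 h at 30 °C to log phase. Fluorescent azole was added at 10 µM final and incubated 60 min in the dark. Cells were washed once in PBS and imaged on slides in bright field and fluorescence (ex 427 nm, em 510 nm).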

[21] = Drug distribution in Candida albicans SN152 assessed as subcellular compound distribution at 10 uM incubated for 60 mins by fluorescent imaging analysis; type: ADME; conditions: 1 h; outline: as §3
[22] = tested on: Candida albicans; assay: Antifungal activity against ERG11/ERG3 knocked out Candida albicans SN152 assessed as zone of inhibition at 25 ug […] by disk diffusion method; type: functional, organism-based
[23] = tested on: Candida albicans; assay: Antifungal activity against Candida albicans SN152 assessed as zone inhibition at 25 ug incubated for 24 hrs by disk diffusion method; type: functional, organism-based
Outline: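 Strains were streaked on YPD agar and grown at 30 °C: 24 h for parental SN152, 48 h for the erg11ΔΔ erg3ΔΔ mutant. Colonies were suspended in PBS and adjusted to OD 0.02 (SN152) or 0.03 (mutant), then spread on Casitone plates. A 6-mm disk loaded with 25 µg compound was placed centrally. Plates were incubated at 30 °C and photographed after 24 h.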

MIC [1] [µg/mL] | MIC [2] [µg/mL] | MIC [5] [µg/mL] | MIC [7] [µg/mL] | MIC [8] [µg/mL] | MIC [9] [µg/mL] | MIC [10] [µg/mL] | MIC [11] [µg/mL] | MIC [12] [µg/mL] | MIC [13] [µg/mL] | MIC [14] [µg/mL] | MIC [15] [µg/mL] | pIC50 [17] | MIC [18] [µg/mL] | MIC [19] [µg/mL] | SMILES | cytotoxicity at 24 h, up to 50 µM [3] [%] | cytotoxicity at 24 h, up to 50 µM [4] [%] | Activity [6] | Activity [16] | inhibition zone (IZ) [22] | further results
2 (≈ 3.78 µM) | 0.25 (≈ 0.472 µM) | 4 (≈ 7.56 µM) | 0.03 (≈ 0.0567 µM) | 0.015 (≈ 0.0283 µM) | 0.03 (≈ 0.0567 µM) | > 64 | 0.25 (≈ 0.472 µM) | 1 (≈ 1.89 µM) | 0.06 (≈ 0.113 µM) | 0.03 (≈ 0.0567 µM) | 0.06 (≈ 0.113 µM) | 6.90 | 0.015 (≈ 0.0283 µM) | 0.125 (≈ 0.236 µM) | CCN(CC)c1ccc2cc(C(=O)NCC(O)(Cn3ccnc3)c3ccc(Cl)cc3Cl)c(=O)oc2c1 (racemic) | < 40 | < 40 | Toxic | Toxic |  | 
8 (≈ 16.1 µM) | 0.5 (≈ 1.01 µM) | 8 (≈ 16.1 µM) | 0.06 (≈ 0.121 µM) | 0.015 (≈ 0.0302 µM) | 0.06 (≈ 0.121 µM) | 32 (≈ 64.4 µM) | 2 (≈ 4.03 µM) | 4 (≈ 8.06 µM) | 0.125 (≈ 0.252 µM) | 0.06 (≈ 0.121 µM) | 0.125 (≈ 0.252 µM) | 5.88 | 0.015 (≈ 0.0302 µM) | 0.5 (≈ 1.01 µM) | CCN(CC)c1ccc2cc(C(=O)NCC(O)(Cn3ccnc3)c3ccc(F)cc3F)c(=O)oc2c1 (racemic) |  |  |  |  | Active | Drug uptake [20]: Active; Drug uptake [21]: Active; inhibition zone (IZ) [23]: Active
> 64 | 0.5 (≈ 0.917 µM) | > 64 | 0.06 (≈ 0.11 µM) | 0.25 (≈ 0.458 µM) | 0.06 (≈ 0.11 µM) | > 64 | 2 (≈ 3.67 µM) | > 64 | 0.5 (≈ 0.917 µM) | 0.03 (≈ 0.055 µM) | 0.06 (≈ 0.11 µM) | ≤ 5.60 | 0.06 (≈ 0.11 µM) | 0.5 (≈ 0.917 µM) | CCC(CC)Oc1ccc2cc(C(=O)NCC(O)(Cn3cncn3)c3ccc(Cl)cc3Cl)c(=O)oc2c1 (racemic) | < 40 | < 40 | Non-Toxic | Non-Toxic |  | 
16 (≈ 30.2 µM) | 0.5 (≈ 0.943 µM) | 4 (≈ 7.54 µM) | 0.03 (≈ 0.0566 µM) | 0.06 (≈ 0.113 µM) | 0.06 (≈ 0.113 µM) | > 64 | 4 (≈ 7.54 µM) | > 64 | 0.5 (≈ 0.943 µM) | 0.03 (≈ 0.0566 µM) | 0.06 (≈ 0.113 µM) | 6.45 | 0.03 (≈ 0.0566 µM) | 0.25 (≈ 0.471 µM) | CCN(CC)c1ccc2cc(C(=O)NCC(O)(Cn3cncn3)c3ccc(Cl)cc3Cl)c(=O)oc2c1 (racemic) | < 40 | < 40 | Non-Toxic | Non-Toxic | inactive | inhibition zone (IZ) [23]: Active
